Source: ChEMBL document CHEMBL2321662, “Azepines and piperidines with dual norepinephrine dopamine uptake inhibition and antidepressant activity” (ACS Med Chem Lett, 2013)
Activity calls are given as the source filed them. No cut-off for these calls is given here.

Tests used:
[1] = target: Sodium-dependent serotonin transporter (Homo sapiens, UniProt P31645); assay: Inhibition of human recombinant SERT expressed in HEK cells; assay type: cell-based, HEK293
Procedure, shortened: (§1)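 HEK cells overexpressing human recombinant transporter; uptake inhibition read as block of a fluorescent substrate with a neurotransmitter uptake kit. Values averaged from at least n = 3, up to 2-fold variability.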

[2] = target: Voltage-gated inwardly rectifying potassium channel KCNH2 (Homo sapiens, UniProt Q12809); assay: Inhibition of human ERG expressed in CHO-K1 cells by electrophysiological assay; assay type: cell-based
Voltage-gated inwardly rectifying potassium channel KCNH2, sequence (Q12809 whole entry): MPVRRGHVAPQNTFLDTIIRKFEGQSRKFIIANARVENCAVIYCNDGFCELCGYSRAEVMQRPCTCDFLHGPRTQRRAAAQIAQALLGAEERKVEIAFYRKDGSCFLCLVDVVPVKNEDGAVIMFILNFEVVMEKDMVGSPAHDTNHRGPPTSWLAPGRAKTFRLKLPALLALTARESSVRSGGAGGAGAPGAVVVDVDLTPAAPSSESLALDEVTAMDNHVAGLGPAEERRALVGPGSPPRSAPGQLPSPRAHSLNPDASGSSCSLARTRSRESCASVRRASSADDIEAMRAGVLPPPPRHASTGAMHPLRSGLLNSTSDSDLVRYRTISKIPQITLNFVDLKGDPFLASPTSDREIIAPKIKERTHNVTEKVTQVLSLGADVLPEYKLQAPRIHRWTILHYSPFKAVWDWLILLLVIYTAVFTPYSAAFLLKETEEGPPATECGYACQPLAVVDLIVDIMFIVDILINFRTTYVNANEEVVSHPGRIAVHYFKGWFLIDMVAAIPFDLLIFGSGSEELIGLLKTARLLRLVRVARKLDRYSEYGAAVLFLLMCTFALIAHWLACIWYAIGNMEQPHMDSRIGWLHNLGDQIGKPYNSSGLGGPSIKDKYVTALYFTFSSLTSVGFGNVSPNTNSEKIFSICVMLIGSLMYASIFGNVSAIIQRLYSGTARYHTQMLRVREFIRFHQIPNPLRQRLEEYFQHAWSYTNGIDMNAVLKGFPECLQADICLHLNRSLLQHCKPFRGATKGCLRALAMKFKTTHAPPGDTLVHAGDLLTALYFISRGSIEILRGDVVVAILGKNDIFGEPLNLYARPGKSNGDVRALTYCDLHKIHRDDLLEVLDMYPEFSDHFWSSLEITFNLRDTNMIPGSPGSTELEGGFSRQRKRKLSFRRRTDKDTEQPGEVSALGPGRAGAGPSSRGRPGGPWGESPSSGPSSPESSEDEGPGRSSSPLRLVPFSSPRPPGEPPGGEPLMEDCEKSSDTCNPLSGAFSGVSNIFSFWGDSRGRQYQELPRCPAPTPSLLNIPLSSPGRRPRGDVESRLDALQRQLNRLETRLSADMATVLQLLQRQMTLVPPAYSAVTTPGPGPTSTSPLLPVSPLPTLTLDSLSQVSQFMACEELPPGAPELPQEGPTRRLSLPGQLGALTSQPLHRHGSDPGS

[3] = target: Sodium-dependent dopamine transporter (Homo sapiens, UniProt Q01959); assay: Inhibition of human recombinant DAT expressed in HEK cells; assay type: cell-based, HEK293
Sodium-dependent dopamine transporter, sequence (Q01959 whole entry): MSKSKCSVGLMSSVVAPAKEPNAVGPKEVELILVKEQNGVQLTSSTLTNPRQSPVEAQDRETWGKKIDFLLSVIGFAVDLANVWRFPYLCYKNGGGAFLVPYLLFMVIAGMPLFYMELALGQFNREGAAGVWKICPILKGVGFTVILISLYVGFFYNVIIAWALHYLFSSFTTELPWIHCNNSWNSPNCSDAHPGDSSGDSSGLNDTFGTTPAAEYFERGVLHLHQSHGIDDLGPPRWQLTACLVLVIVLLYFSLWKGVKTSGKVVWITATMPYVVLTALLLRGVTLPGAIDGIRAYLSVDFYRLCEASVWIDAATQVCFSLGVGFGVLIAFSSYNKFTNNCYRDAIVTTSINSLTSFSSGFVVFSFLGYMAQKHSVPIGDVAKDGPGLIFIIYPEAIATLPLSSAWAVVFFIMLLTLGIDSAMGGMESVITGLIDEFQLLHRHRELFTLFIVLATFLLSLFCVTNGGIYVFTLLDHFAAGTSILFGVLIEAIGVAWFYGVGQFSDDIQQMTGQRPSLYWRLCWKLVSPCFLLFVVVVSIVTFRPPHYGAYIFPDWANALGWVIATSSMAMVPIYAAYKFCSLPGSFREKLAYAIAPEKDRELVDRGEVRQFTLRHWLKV

[4] = target: Sodium-dependent noradrenaline transporter (Homo sapiens, UniProt P23975); assay: Inhibition of human recombinant NET expressed in HEK cells; assay type: cell-based, HEK293; procedure, shortened: as §1
Sodium-dependent noradrenaline transporter, sequence (P23975 whole entry): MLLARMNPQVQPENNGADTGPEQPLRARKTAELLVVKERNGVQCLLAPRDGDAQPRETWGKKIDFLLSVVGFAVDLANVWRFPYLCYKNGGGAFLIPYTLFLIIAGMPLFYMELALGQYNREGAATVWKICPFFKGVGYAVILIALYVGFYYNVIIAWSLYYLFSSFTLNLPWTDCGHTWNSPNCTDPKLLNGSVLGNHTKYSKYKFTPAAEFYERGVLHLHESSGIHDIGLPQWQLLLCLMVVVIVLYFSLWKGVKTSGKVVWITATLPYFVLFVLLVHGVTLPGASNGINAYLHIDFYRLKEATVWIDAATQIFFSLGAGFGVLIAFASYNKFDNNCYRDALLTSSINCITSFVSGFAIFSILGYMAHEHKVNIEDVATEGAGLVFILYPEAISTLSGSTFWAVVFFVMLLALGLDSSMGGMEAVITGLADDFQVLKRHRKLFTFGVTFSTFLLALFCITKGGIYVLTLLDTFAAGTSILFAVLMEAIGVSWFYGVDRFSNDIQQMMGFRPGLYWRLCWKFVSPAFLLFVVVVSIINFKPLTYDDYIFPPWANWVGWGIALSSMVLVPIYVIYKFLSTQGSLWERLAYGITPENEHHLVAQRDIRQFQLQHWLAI

[5] = Intrinsic clearance in human liver microsomes; assay type: ADME, Microsome; details: read-out: CLH
Procedure, shortened: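 Human liver microsomes; intrinsic clearance reported in μL/min/mg.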

[6] = target: Cytochrome P450 2D6 (Homo sapiens, UniProt P10635); assay: Inhibition of CYP2D6 (unknown origin); assay type: ADME
Cytochrome P450 2D6, sequence (P10635 whole entry): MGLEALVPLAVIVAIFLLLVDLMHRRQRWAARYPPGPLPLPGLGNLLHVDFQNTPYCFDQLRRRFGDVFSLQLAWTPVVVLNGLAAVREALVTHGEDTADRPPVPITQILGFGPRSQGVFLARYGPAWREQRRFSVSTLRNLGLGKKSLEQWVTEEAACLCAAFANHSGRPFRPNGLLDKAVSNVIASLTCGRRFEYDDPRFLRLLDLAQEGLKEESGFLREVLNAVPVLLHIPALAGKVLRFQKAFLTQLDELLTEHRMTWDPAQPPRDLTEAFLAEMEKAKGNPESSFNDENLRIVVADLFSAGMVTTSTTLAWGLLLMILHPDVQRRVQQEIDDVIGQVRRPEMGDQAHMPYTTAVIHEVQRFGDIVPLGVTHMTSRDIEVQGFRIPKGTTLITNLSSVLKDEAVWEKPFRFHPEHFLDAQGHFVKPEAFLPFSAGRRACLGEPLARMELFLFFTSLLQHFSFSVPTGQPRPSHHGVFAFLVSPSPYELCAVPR

[7] = test system: Plasma; assay: Fraction unbound in Long Evans rat plasma; assay type: ADME, cell-free
[8] = Ratio of drug level in whole brain to plasma in Long Evans rat; assay type: ADME, cell-free; details: whole brain and plasma, read-out: BPR
[9] = test system: Rattus norvegicus; assay: In vivo NET occupancy in sc dosed Long Evans rat thalamus [3H]-MeNER administered 30 mins before [3H]-MeNER challenge measured after 90 mins; assay type: functional
Procedure, shortened: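 Rats received test compound, then 30 min later sc [3H]MeNER as the NET radioligand, counted in thalamus. […] Mean reported; 95% CI typically ± half the mean.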

[10] = species on record: Rattus norvegicus; assay: animal or person; assay type: functional, organism-based; details: Long Evans, Striatum
[11] = test system: Rattus norvegicus; assay: In vivo NET occupancy in sc dosed Long Evans rat thalamus assessed as unbound plasma levels equaling 50% occupancy using [3H]-MeNER administered 30 mins before [3H]-MeNER challenge measured after 90 mins; assay type: functional, organism-based
[12] = Metabolic stability of the compound assessed as GSH adduct formation; assay type: ADME
[13] = test system: Rattus norvegicus; assay: Antidepressant activity in sc dosed Sprague-Dawley rat assessed as increase of locomotor activity and stereotypic behavior; assay type: functional, organism-based
Procedure, shortened: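 Rats were dosed sc. Spontaneous locomotion was scored over the last 15 min of the session: distance traveled from beam breaks, and stereotypy from repeated breaks of the same beam. Data are group means ± SEM, compared with vehicle by one-way ANOVA.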

[14] = test system: Rattus norvegicus; assay: Antidepressant activity in Sprague-Dawley rat assessed as reduction of immobility time at 0.7 mg/kg, sc measured for 5 mins by forced swimming test; assay type: functional, organism-based; parameters: dose 0.7 mg/kg
Procedure, shortened: (§2)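 Sprague–Dawley rats dosed sc, then scored for immobility time in the forced-swim test. The positive control was desipramine at 15 mg/kg ip. Data are group means ± SEM, compared with vehicle by one-way ANOVA.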

[15] = test system: Rattus norvegicus; assay: Antidepressant activity in Sprague-Dawley rat assessed as reduction of immobility time at 2.4 to 7.3 mg/kg, sc measured for 5 mins by forced swimming test; assay type: functional, organism-based; procedure, shortened: as §2
[16] = test system: Rattus norvegicus; assay: In vivo DAT occupancy in sc dosed Long Evans rat striatum using [3H]PE2I administered 30 mins before [3H]PE2I challenge measured after 60 mins
[17] = test system: Rattus norvegicus; assay: Antidepressant activity in Sprague-Dawley rat assessed as reduction of immobility time at 1 to 30 mg/kg, sc measured for 5 mins by forced swimming test; assay type: functional, organism-based; procedure, shortened: as §2
[18] = test system: Rattus norvegicus; assay: In vivo DAT occupancy in sc dosed Long Evans rat striatum using [3H]-PE2I administered 30 mins before [3H]-PE2I 35428 challenge measured after 60 mins; assay type: functional
Procedure, shortened: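 Test compound given sc to rats; 30 min later [3H]PE2I given sc as DAT radioligand, quantified in striatum. […] Mean reported, 95% CI typically ± half the mean.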

[19] = test system: Rattus norvegicus; assay: Antidepressant activity in Sprague-Dawley rat assessed as reduction of immobility time at 0.3 mg/kg, sc measured for 5 mins by forced swimming test; assay type: functional, organism-based; parameters: dose 0.3 mg/kg; procedure, shortened: as §2
[20] = test system: Rattus norvegicus; assay: In vivo DAT occupancy in sc dosed Long Evans rat striatum assessed as unbound plasma levels equaling 50% occupancy using [3H]WIN 35428 administered 30 mins before [3H]WIN 35428 challenge measured after 60 mins; assay type: functional, organism-based
[21] = test system: Rattus norvegicus; assay: Antidepressant activity in Sprague-Dawley rat assessed as reduction of immobility time at 1 mg/kg, sc measured for 5 mins by forced swimming test; assay type: functional, organism-based; parameters: dose 1 mg/kg
Procedure, shortened: (§3)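 Rats (Sprague–Dawley) given test compound sc, then scored in forced-swim test for immobility time. Vehicle group comparison; desipramine control dosed 15 mg/kg ip. Data as group means ± SEM; significance vs vehicle by one-way ANOVA.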

[22] = test system: Rattus norvegicus; assay: Antidepressant activity in Sprague-Dawley rat assessed as reduction of immobility time at 3 to 10 mg/kg, sc measured for 5 mins by forced swimming test; assay type: functional, organism-based; procedure, shortened: as §3

Sodium-dependent serotonin transporter, sequence (P31645 whole entry): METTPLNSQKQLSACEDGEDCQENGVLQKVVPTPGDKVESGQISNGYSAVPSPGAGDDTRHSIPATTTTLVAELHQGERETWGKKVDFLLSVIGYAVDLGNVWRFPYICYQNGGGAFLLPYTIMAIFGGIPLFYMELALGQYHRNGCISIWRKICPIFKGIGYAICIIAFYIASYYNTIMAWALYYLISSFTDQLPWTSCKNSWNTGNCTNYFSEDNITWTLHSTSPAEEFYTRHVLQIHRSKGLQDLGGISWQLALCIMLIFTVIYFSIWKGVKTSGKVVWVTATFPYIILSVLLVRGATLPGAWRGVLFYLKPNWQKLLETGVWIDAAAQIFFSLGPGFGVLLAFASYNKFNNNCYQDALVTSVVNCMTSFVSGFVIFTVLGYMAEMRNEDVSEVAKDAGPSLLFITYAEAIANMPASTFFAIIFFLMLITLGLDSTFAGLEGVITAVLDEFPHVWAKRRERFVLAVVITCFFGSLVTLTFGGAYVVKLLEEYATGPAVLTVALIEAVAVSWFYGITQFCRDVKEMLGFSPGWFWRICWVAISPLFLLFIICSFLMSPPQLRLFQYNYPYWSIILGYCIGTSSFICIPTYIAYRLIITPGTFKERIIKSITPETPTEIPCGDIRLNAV

Row | Structure (SMILES) | Ki [1] | IC50 [2] | Ki [3] | Ki [4] | microsomal CLint [5] | IC50 [6] | other results
1 | OCCN1CC=CC[C@H](c2ccc(Cl)c(Cl)c2)C1 | 150 nM | 10000 nM | 37 nM | 12 nM | 52 µL/min/mg | > 20000 nM | 
2 | C1=CCC(c2ccc3ccccc3c2)CNC1 (stereo unspecified) | 63 nM |  | 10 nM | 25 nM | 94 µL/min/mg | 6600 nM | 
3 | COCCN1CC=CC[C@H](c2ccc(Cl)c(Cl)c2)C1 | 540 nM | 5300 nM | 9 nM | 15 nM | 150 µL/min/mg | 3900 nM | 
4 | CN1CC=CC[C@@H](c2ccc(Cl)c(Cl)c2)C1 | 130 nM |  | 13 nM | 54 nM | 86 µL/min/mg |  | 
5 | CN1CC=CC[C@H](c2ccc(Cl)c(Cl)c2)C1 | 83 nM |  | 3 nM | 12 nM | 51 µL/min/mg |  | 
6 | C1=CCC(c2cc3ccccc3o2)CNC1 (stereo unspecified) | 240 nM | 19000 nM | 23 nM | 46 nM | 83 µL/min/mg | 7800 nM | 
7 | Clc1cccc(C2CC=CCNC2)c1 (stereo unspecified) |  | > 33000 nM | 240 nM | 430 nM |  |  | 
8 | CN1CCCCC(c2ccc(Cl)c(Cl)c2)C1 (racemic) | 260 nM | 10000 nM | 8 nM | 74 nM |  |  | 
9 | OCC[C@]1(c2cc3ccccc3o2)CCCNC1 | 230 nM |  | 6 nM | 4 nM | 22 µL/min/mg | > 20000 nM | Cp(f) [7]: 75%; Kp [8]: 5.8; ED50 [9]: 0.17 mg/kg; EC50 [10]: 33 nM; EC50 [11]: 5.6 nM; Stability [12]: Stable; Activity [13]: inactive; Activity [14]: inactive; Activity [15]: Active; ED50 [16]: 0.8 mg/kg
10 | CN1Cc2c(N)cccc2C(c2ccccc2)C1 (racemic) [NOMIFENSINE] |  | > 27000 nM |  |  | 37 µL/min/mg | > 20000 nM | Activity [17]: Active; Cp(f) [7]: 60.5%; Kp [8]: 10.1; ED50 [9]: 0.05 mg/kg; ED50 [18]: 0.7 mg/kg; Activity [13]: Dose-dependent effect; Activity [19]: inactive
11 | Fc1ccc(C2CC=CCNC2)cc1Cl (stereo unspecified) | 1500 nM |  | 68 nM | 130 nM | 15 µL/min/mg | 6400 nM | 
12 | Clc1ccc([C@@H]2CC=CCNC2)cc1Cl | 420 nM |  | 8 nM | 24 nM | 50 µL/min/mg | 3100 nM | 
13 | OCC[C@@]1(c2ccc(Cl)c(Cl)c2)CCCNC1 | 250 nM | > 33000 nM | 140 nM | 250 nM | < 4 µL/min/mg | > 20000 nM | 
14 | Cc1cc(C2CC=CCN(C)C2)ccc1Cl (stereo unspecified) | 270 nM | 26000 nM | 23 nM | 130 nM | 85 µL/min/mg | 18000 nM | 
15 | OCC[C@]1(c2ccc(Cl)c(Cl)c2)CCCNC1 | 42 nM | > 33000 nM | 9.3 nM | 3.3 nM | < 4 µL/min/mg | > 20000 nM | 
16 | Cc1cc(C2CC=CCNC2)ccc1Cl (stereo unspecified) |  | 26000 nM | 24 nM | 170 nM |  |  | 
17 | Clc1ccc(C2CC=CCNC2)cc1 (stereo unspecified) |  | > 31000 nM | 25 nM | 250 nM |  |  | 
18 | Clc1ccc(C2CCCCNC2)cc1Cl (racemic) | 140 nM | 6100 nM | 11 nM | 130 nM | 35 µL/min/mg | 2300 nM | 
19 | OCC[C@@]1(c2cc3ccccc3o2)CCCNC1 |  |  | 400 nM | 430 nM |  |  | 
20 | Cc1ccc(C2CC=CCNC2)cc1Cl (stereo unspecified) | 600 nM | > 27000 nM | 49 nM | 83 nM | 100 µL/min/mg | 5600 nM | 
21 | CN1CC=CCC(c2ccc(Cl)c(Cl)c2)C1 (racemic) | 100 nM |  | 5 nM | 57 nM | 57 µL/min/mg |  | 
22 | Clc1ccc([C@H]2CC=CCNC2)cc1Cl | 220 nM |  | 6 nM | 17 nM | 33 µL/min/mg | 3900 nM | Cp(f) [7]: 7.7%; Kp [8]: 4.8; ED50 [9]: 0.5 mg/kg; ED50 [18]: 0.8 mg/kg; EC50 [20]: 220 nM; EC50 [11]: 46 nM; Stability [12]: Stable; Activity [13]: Dose-dependent effect; Activity [21]: inactive; Activity [22]: Active
23 | Clc1ccc(C2CC=CCNC2)cc1Cl (racemic) | 220 nM |  | 6 nM | 66 nM | 30 µL/min/mg | 5100 nM | 
24 | CN1CC=CCC(c2cc3ccccc3o2)C1 (stereo unspecified) | 800 nM | 15000 nM | 60 nM | 120 nM | 97 µL/min/mg | 6700 nM | 
